The values that follow come from PubChem BioAssay AID652163 (Broad Institute, 2013).

The whole screen tested about 360,000 compounds, of which about 500 (0.14%) were called active. Shown is part of a subset that was picked to be rich in actives. Unmarked numbers belong to inactive results.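 The calls were made as follows: active = mean inhibition of at least 70% across replicates, with every replicate also reaching that level; inconclusive = mean inhibition reaches 70% but some replicates fall short; inactive = mean inhibition below 70%.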

Protein S100-A4 (Homo sapiens), sequence (P26447 whole entry, looked up): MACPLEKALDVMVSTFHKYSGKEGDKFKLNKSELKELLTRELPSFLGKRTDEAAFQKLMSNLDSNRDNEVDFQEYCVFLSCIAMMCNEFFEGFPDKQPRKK

The target of this test is Protein S100-A4 (Homo sapiens) (UniProt P26447). The test is described as follows: inhibitors of S100A4-myosin IIA peptide binding, primary screen, biochemical, fluorescence polarization, TAMRA-MyoIIA peptide (AID 652163). Particulars: at 10.7 µM, stronger effect = higher value. The procedure, abridged:
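System – human S100A4 monomer protein, biochemical binding assay · Buffer or medium – Calcium-containing HEPES buffer, pH 7.2 · Timing – 5 min between mix addition and reading · Also added – TAMRA-labelled myosin IIA heavy-chain peptide probe, 5 nM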
For orientation: Fluorescence polarisation rises when a labelled molecule tumbles more slowly, as on binding a larger partner.
Turning to `CCCC(=O)Nc1ccc2c(c1)C(=O)N(C)C[C@H](OC)[C@@H](C)CN(C(C)=O)[C@H](C)CO2`, the inhibition was 3.22%.
As to `CO[C@H]1CN(C)C(=O)c2cc(NC(=O)Nc3ccccc3F)ccc2OC[C@@H](C)N(CCC(F)(F)F)C[C@@H]1C`, the inhibition is -11.4%.
Under `C[C@@H]1CN([C@H](C)CO)C(=O)c2cc(NC(=O)Cn3cnnn3)ccc2O[C@@H]1CN(C)CC1CC1` stands 13.2%.
As to `C[C@@H]1CCCCO[C@H](CN(C)C(=O)Nc2ccc3c(c2)OCO3)[C@H](C)CN([C@H](C)CO)C(=O)c2cc(NS(C)(=O)=O)ccc2O1`, the inhibition was -0.157%.
For the molecule `C[C@H]1CN([C@@H](C)CO)C(=O)c2cccc(NC(=O)c3cnccn3)c2O[C@H]1CN(C)S(=O)(=O)c1cn(C)cn1`, the inhibition is 2.47%.
`COc1ccccc1NC(=O)N[C@H]1CC[C@H](CCNS(=O)(=O)c2ccc(Cl)cc2)O[C@H]1CO`: the inhibition was 107% (active).
With `C[C@H](CO)N1C[C@H](C)[C@@H](CN(C)CC2CC2)Oc2ccc(NC(=O)CCCN(C)C)cc2CC1=O`, the inhibition was -0.322%.
Turning to `C[C@@H]1CN([C@@H](C)CO)C(=O)c2cc(NC(=O)c3ccncc3)ccc2O[C@@H]1CN(C)Cc1ccncc1`, the inhibition is 106% (active).
Under `N#C[C@@H]1[C@@H](c2ccccc2)[C@@H](CO)N1C(=O)c1cc(Cl)cc(Cl)c1` stands 3%.
For the molecule `C=CCN1C(=O)[C@]2(O[C@H](CCn3cc(CCO)nn3)[C@@H]([Si](C)(C)c3ccc(OC)cc3)[C@@H]2C)c2cc(N3CCOC3=O)ccc21`, the inhibition is 10.3%.
For the molecule `O=C(NCC1CC1)[C@@H]1[C@@H](CO)[C@@H]2Cn3c(ccc(-c4ccncc4)c3=O)[C@H]1N2Cc1nccs1`, the inhibition was 5.95%.
Then `C[C@H]1CN([C@@H](C)CO)C(=O)c2cccc(NC(=O)Nc3ccc(C(F)(F)F)cc3)c2O[C@H]1CN(C)CC1CCCCC1`, with 0.766%; and `CCC(=O)N1CCCCN2[C@H](C1)[C@@H](c1ccc(/C=C/c3ccccc3)cc1)[C@@H]2CO`, with 3.9%; and `O=C(N[C@H]1CC[C@@H](CCNS(=O)(=O)Cc2ccccc2)O[C@H]1CO)c1ccccc1F`, with 106% (active).
Under `COCC#Cc1cnc2c(c1)C(=O)N([C@H](C)CO)C[C@@H](C)[C@@H](CN(C)C(=O)Nc1cccc(F)c1)O2` stands -1.97%; under `C[C@H](CO)N1C[C@H](C)[C@@H](CN(C)C(=O)Nc2ccccc2)Oc2ncc(C3=CCCC3)cc2C1=O`, 2.15%; under `Cc1cccc(S(=O)(=O)N2C[C@H]3[C@@H](c4ccccc42)[C@H](CO)N3Cc2ccc3c(c2)OCO3)c1`, 7.88%.
Under `Cc1cccc(CN(C)C[C@H]2OCc3cn(nn3)CCCC(=O)N([C@@H](C)CO)C[C@H]2C)c1` stands -6.24%; under `O=C(N[C@@H]1CC[C@@H](CC(=O)N2CCc3ccccc3C2)O[C@@H]1CO)C1CCOCC1`, 13.9%; under `Cn1cnc(S(=O)(=O)N2C[C@H](O)COC[C@@H]3O[C@H](CC(=O)NC4Cc5ccccc5C4)CC[C@H]32)c1`, 2.44%.
With `CN1C(=O)c2cc(NC(=O)C3CCOCC3)ccc2OC[C@@H]2O[C@H](CC(=O)NCc3ccccc3F)CC[C@H]21`, the inhibition is 4.38%.
Turning to `COc1cccc(CC2(CO)CCCN(CC3=Cc4cc(OC)ccc4OC3)C2)c1` (configuration not stated), the inhibition was -14.5%.
For the molecule `CO[C@H]1CN(C)C(=O)c2cc(NC(=O)C3CCC3)ccc2OC[C@H](C)N(C)C[C@H]1C`, the inhibition was 6.42%.
As to `O=C(Nc1cccc(C(F)(F)F)c1)c1ccc(N2CCNCC2)c([N+](=O)[O-])c1`, the inhibition was -2.54%.
In the case of `CCCNC(=O)[C@@H]1[C@@H](CO)[C@@H]2Cn3c(cccc3=O)[C@H]1N2C(=O)C1CCC1`, the inhibition is 6.67%.
On to `CN1c2ccc([N+](=O)[O-])cc2C(C)(C)C12C=Cc1cc(C(=O)O)ccc1O2` (configuration not stated), for which the inhibition was -14.5%.
Regarding `CC(C)NC(=O)N(C)C[C@H]1Oc2ccc(NS(C)(=O)=O)cc2CC(=O)N([C@@H](C)CO)C[C@@H]1C`, the inhibition is 6.04%.
Turning to `Cc1noc(C)c1NC(=O)Nc1ccc2c(c1)C(=O)N([C@H](C)CO)C[C@@H](C)[C@H](CN(C)S(=O)(=O)c1ccc(Cl)cc1)OCCCC[C@H](C)O2`, the inhibition was -9.02%.
In the case of `CN(C)C(=O)[C@@H]1[C@@H](CO)[C@@H]2Cn3c(ccc(-c4ccccc4F)c3=O)[C@@H]2N1C(=O)C1CC1`, the inhibition was -4.07%.
For the molecule `C[C@@H]1CN([C@@H](C)CO)C(=O)Cc2cc(NC(=O)Cc3ccccc3)ccc2O[C@@H]1CN(C)C(=O)Nc1ccc2c(c1)OCO2`, the inhibition is -20.2%.
With `COC(=O)c1c(NC(=O)CSc2nncs2)sc2c1CCCCC2`, the inhibition is -2.13%.
Then `CC(=O)N(C)C[C@@H]1Oc2cc(-c3cccc(F)c3)ccc2S(=O)(=O)N([C@H](C)CO)C[C@H]1C`, with -20.8%.
In the case of `CS(=O)(=O)Nc1ccc2c(c1)[C@H]1C[C@H](CC(=O)NC3CCCC3)O[C@@H](CO)[C@H]1O2`, the inhibition was 5.62%.
As for `COc1cccc2c1C(=O)c1c(O)c3c(c(O)c1C2=O)CC(O)(C(C)=NNC(=O)c1ccc(Cl)c(Cl)c1)CC3OC1CC(N)C(O)C(C)O1` (configuration not stated), the inhibition is 189% (active).
Under `C[C@@H]1CN([C@@H](C)CO)C(=O)Cc2cc(NC(=O)Nc3cccc4ccccc34)ccc2O[C@H]1CN(C)CC1CCCCC1` stands 8.63%; under `CC(C)NC(=O)Nc1ccc2c(c1)C(=O)N([C@@H](C)CO)C[C@@H](C)[C@H](CN(C)C(=O)Cc1ccccc1)OCCCC[C@H](C)O2`, 2.76%.
Under `COc1cccc(C(=O)Nc2ccc3c(c2)C(=O)N(C)[C@H]2CC[C@@H](CC(=O)N[C@H](C)c4ccccc4)O[C@H]2CO3)c1` stands -0.71%.
As to `CC(C)CC#Cc1ccc([C@H]2[C@H]3CN(C(=O)c4cnccn4)CC(=O)N3[C@H]2CO)cc1`, the inhibition was 1.39%.
Consider `C[C@@H]1CN([C@H](C)CO)C(=O)c2cccc(NC(=O)c3ccncc3)c2O[C@@H]1CN(C)C`, for which the inhibition was 111% (active).
With `C[C@@H]1CN([C@@H](C)CO)C(=O)c2cc(C3=CCCC3)cnc2O[C@H]1CN(C)Cc1ccccc1F`, the inhibition was 0.298%.
With `O=C([C@H]1N[C@H]2c3ccc(-c4ccccc4)c(=O)n3C[C@H]2[C@@H]1CO)N1CCOCC1`, the inhibition is -1.77%.
For `Cn1c(=O)n(C)c2cc(S(=O)(=O)Nc3ccc(F)cc3)ccc21`, the inhibition is 0.871%.
Under `COc1ccccc1-c1cnc2c(c1)C(=O)N([C@H](C)CO)C[C@H](C)[C@@H](CN(C)CC1CCOCC1)O2` stands -8.2%; under `CN1CCN(C(=O)C[C@@H]2CC[C@@H]3[C@@H](COc4ccc(NC(=O)c5ccc(F)c(F)c5)cc4C(=O)N3C)O2)CC1`, -20.1%.
`CO[C@H]1CN(C)C(=O)c2cc(NS(=O)(=O)c3ccc(C)cc3)ccc2OC[C@H](C)NC[C@H]1C`: the inhibition is 7.5%.
Consider `CN1CCN(C(=O)C[C@@H]2C=C[C@@H](NS(=O)(=O)c3cccc(F)c3)[C@@H](CO)O2)CC1`, for which the inhibition is 103% (active).
Under `Cc1ccc(S(=O)(=O)N(C)C[C@H]2Oc3ccc(NC(=O)Cc4cn(C)c5ccccc45)cc3CC(=O)N([C@@H](C)CO)C[C@H]2C)cc1` stands 12.9%; under `CCC(=O)N1CC2(CN(Cc3ccc(Cl)cc3)C2)c2c([nH]c3cc(OC)ccc23)[C@@H]1CO`, -4.36%.
Under `COc1ccc(C(=O)Nc2ccc3c(c2)OC[C@H](C)N(C(C)=O)C[C@@H](C)[C@@H](OC)CN(C)C3=O)cc1` stands -16%; under `Cc1ccc(CN(C)C[C@H]2OCc3cn(nn3)CCCC(=O)N([C@@H](C)CO)C[C@H]2C)cc1`, -1.4%.
As to `CO[C@H]1CN(C)C(=O)c2cc(NC(=O)C3CC3)ccc2OC[C@H](C)N(Cc2ccccc2)C[C@H]1C`, the inhibition was 3.65%.
As for `CC(C)[C@@H]1COCn2nncc2CCCC(=O)N1`, the inhibition was -3.23%.
Turning to `C/C=C/c1ccc([C@H]2[C@@H](CO)N[C@@H]2CN(CC)C(=O)CN2CCOCC2)cc1`, the inhibition was -4.11%.
Regarding `N#C[C@@H]1[C@@H](c2ccc(-c3ccccc3)cc2)[C@@H](CO)N1C(=O)Cc1ccccc1`, the inhibition was 9.02%.
Take `C[C@@H]1CN([C@H](C)CO)C(=O)c2cc(NC(=O)CCCCCC(=O)Nc3ccccc3N)ccc2O[C@H]1CN(C)C(=O)Nc1ccc(C(F)(F)F)cc1`: the inhibition is -13%.
`C[C@H](O)C#Cc1ccc2c(c1)O[C@H](CN(C)Cc1ccccn1)[C@H](C)CN([C@H](C)CO)S2(=O)=O`: the inhibition was -12.6%.
Turning to `C[C@@H]1CN([C@H](C)CO)C(=O)Cc2cc(NS(=O)(=O)c3ccc(Cl)cc3)ccc2O[C@@H]1CN(C)C`, the inhibition was -3.76%.
With `O=C(NCC1CC1)[C@@H]1[C@@H](CO)[C@@H]2Cn3c(ccc(-c4ccccc4)c3=O)[C@H]1N2C(=O)C1CC1`, the inhibition is 5.45%.
Consider `O=C(NC1CCCCC1)[C@@H]1[C@@H](CO)[C@@H]2Cn3c(cccc3=O)[C@@H]2N1C(=O)CC1CC1`, for which the inhibition is 1.5%.
As to `N#C[C@@H]1[C@H](c2ccccc2C2=CCCCC2)[C@@H](CO)N1S(=O)(=O)c1cccc(F)c1`, the inhibition is 124% (active).
With `O=C(N[C@@H]1CC[C@@H](CCNS(=O)(=O)Cc2ccccc2)O[C@@H]1CO)c1ccccc1F`, the inhibition is 3.62%.
`COCC#Cc1ccc2c(c1)O[C@H](CN(C)CC1CC1)[C@H](C)CN([C@H](C)CO)S2(=O)=O`: the inhibition was 4.13%.
In the case of `COc1ccc(NC(=O)N(C)C[C@@H]2OCCCC[C@@H](C)Oc3ccc(NC(=O)C4CCCCC4)cc3C(=O)N([C@@H](C)CO)C[C@@H]2C)cc1`, the inhibition was 2.51%.

The inhibition is the drop in the measured response relative to a control, in per cent.
